5 molecules from paper PMC3960997 (Biochimica et biophysica acta, 2013) can be followed below.

Series [1] has as its target T1, full length TDP-43 (Homo sapiens, UniProt Q13148). Briefly: Inhibition of bt-TG12 binding to full length TDP-43. A digest of the protocol: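 In the same Tris pH 7.0 buffer, GST-tagged full-length TDP-43 (1.6 nM) was preincubated 15-30 min at RT with test-compound dilutions. 1.0 nM biotinylated TG12 was then added for 2 hr at RT. Streptavidin Tb donor and anti-GST d2 acceptor (2.6 μg/mL) were added for 1 hr, then time-resolved fluorescence 665/620 ratio. IC50 from three-parameter dose-response fit; geometric means of four determinations.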

The target in series [2] is T1, full length TDP-43. Briefly: Inhibition of UBQLN2 binding to full length TDP-43. A digest of the protocol: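 Test-compound dilutions were preincubated 15-30 min at room temperature with GST-tagged full-length TDP-43 (100 ng/mL, 1.6 nM) in 20 mM Tris pH 7.0, 2 mM MgCl₂, 0.05% CHAPS, 1% glycerol. HIS-UBQLN2 (100 ng/mL, 1.4 nM) was added for 2 hr at RT. Anti-GST Tb donor plus anti-HIS d2 acceptor were added for 1 hr. Read-out was TR-FRET 665/620 nm ratio (ex 330 nm). IC50 from three-parameter fit; geometric mean of four determinations.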

Series [3] has as its target T1, full length TDP-43. Briefly: Mode of inhibition of UBQLN2 binding to full length TDP-43. In outline:
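Saturation series: GST-tagged full-length TDP-43 (100 ng/mL, 1.6 nM) with HIS-UBQLN2 (1.0–60 nM), plus oligonucleotide (0–1 μM) or test compound (0–32 μM), 2 hr at RT. Anti-GST/anti-HIS HTRF antibodies were added for 1 hr; nonspecific binding taken without TDP-43. Global nonlinear fits to mixed versus noncompetitive inhibition models compared by F-test; Ki from global model. Duplicates, repeated at least three times.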

The target of series [4] is T2, C-terminal TDP-43 (261-414 aa) (Homo sapiens, UniProt Q13148). Briefly: Mode of inhibition of UBQLN2 binding to C-terminal TDP-43. In outline:
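GST-tagged C-terminal TDP-43 (261-414 aa, 4.6 nM) was incubated 2 hr at RT with a HIS-UBQLN2 concentration series, with no test compound or 1, 3.2, 10 or 32 μM. Anti-GST/anti-HIS HTRF antibodies were added for 1 hr, then TR-FRET ratio; nonspecific binding measured without TDP-43. Saturation isotherms globally fitted to a competitive inhibition model. Duplicates, repeated at least three times.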

In series [5] the target is T2, C-terminal TDP-43 (261-414 aa). Briefly: UBQLN2 saturation binding to C-terminal TDP-43. The conditions noted are these: read-out: KD for UBQLN2 binding to C-terminal TDP-43, C-terminal TDP-43 (261-414 aa) 4.6 nM, n=4.
The target of series [6] is T3, N-terminal TDP-43 (1-260 aa) (Homo sapiens, UniProt Q13148). Briefly: UBQLN2 saturation binding to N-terminal TDP-43. The conditions noted are these: N-terminal TDP-43 (1-260 aa) 2.2 nM, data not shown.
T3 sequence (Q13148 1-260): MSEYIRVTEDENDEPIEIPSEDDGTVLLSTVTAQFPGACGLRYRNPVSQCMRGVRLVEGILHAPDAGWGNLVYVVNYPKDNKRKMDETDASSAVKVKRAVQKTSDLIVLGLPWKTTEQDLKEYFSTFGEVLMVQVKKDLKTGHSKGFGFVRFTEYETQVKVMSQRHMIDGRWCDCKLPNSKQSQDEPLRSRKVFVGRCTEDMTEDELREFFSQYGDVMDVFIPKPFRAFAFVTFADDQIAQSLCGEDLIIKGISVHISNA
Series [7] has as its target T1, full length TDP-43. Briefly: Mode of inhibition of bt-TG12 binding to full length TDP-43. The following applies: F-test comparison of global fits with the mixed inhibition model. In outline:
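Biotinylated TG12 (3–1300 pM) was incubated 2 hr at RT with GST-tagged full-length TDP-43 (1.6 nM), without or with HIS-UBQLN2 (1.0, 3.2, 10, 32 nM). Streptavidin Tb donor and anti-GST d2 acceptor (2.6 μg/mL) were added for 1 hr; nonspecific binding measured without TDP-43. Global nonlinear fits to mixed versus noncompetitive inhibition models compared by F-test. Duplicates, repeated at least three times.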

Series [8] addresses T3, N-terminal TDP-43 (1-260 aa). Briefly: Inhibition of bt-TG12 binding to N-terminal TDP-43. The conditions noted are these: 1.0 nM bt-TG12, N-terminal TDP-43 2.2 nM, n=3. A digest of the protocol:
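GST-tagged N-terminal TDP-43 (1-260 aa; 100 ng/mL, 2.2 nM) was incubated 2 hr at RT with 1.0 nM biotinylated TG12 and either unlabeled oligonucleotide (1 pM–1 μM) or HIS-UBQLN2 (0.3 pM–0.3 μM). Streptavidin Tb donor plus anti-GST d2 acceptor (2.6 μg/mL) were added for 1 hr. Normalized to % bound (0% = 1.0 μM unlabeled TG12); IC50 from three-parameter fit. Duplicates, experiment repeated three times.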

The target in series [9] is N-terminal 6XHIS tagged full length UBQLN2 (human, UniProt Q9UHD9 1-624). Briefly: AlphaScreen or HTRF. On the technique in general: In Alpha technology, singlet oxygen from a donor bead excites a nearby acceptor bead.
Sequence of N-terminal 6XHIS tagged full length UBQLN2 (Q9UHD9 whole entry): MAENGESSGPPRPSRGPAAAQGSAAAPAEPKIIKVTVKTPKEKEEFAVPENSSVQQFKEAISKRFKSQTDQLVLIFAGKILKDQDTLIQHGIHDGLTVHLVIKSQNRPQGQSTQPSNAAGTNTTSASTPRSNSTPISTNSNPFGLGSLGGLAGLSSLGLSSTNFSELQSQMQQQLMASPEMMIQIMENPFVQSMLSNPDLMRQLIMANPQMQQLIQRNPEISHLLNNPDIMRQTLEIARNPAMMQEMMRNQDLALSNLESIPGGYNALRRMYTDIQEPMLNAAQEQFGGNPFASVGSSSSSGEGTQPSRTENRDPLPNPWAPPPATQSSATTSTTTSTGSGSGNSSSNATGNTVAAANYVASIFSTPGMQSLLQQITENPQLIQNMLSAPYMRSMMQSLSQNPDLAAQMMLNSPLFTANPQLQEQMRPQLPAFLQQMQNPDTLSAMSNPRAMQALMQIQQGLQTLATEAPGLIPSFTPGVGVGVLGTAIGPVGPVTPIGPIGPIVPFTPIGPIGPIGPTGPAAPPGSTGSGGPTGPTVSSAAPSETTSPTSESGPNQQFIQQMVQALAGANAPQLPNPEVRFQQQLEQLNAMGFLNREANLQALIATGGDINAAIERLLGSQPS

T1 sequence (Q13148 whole entry): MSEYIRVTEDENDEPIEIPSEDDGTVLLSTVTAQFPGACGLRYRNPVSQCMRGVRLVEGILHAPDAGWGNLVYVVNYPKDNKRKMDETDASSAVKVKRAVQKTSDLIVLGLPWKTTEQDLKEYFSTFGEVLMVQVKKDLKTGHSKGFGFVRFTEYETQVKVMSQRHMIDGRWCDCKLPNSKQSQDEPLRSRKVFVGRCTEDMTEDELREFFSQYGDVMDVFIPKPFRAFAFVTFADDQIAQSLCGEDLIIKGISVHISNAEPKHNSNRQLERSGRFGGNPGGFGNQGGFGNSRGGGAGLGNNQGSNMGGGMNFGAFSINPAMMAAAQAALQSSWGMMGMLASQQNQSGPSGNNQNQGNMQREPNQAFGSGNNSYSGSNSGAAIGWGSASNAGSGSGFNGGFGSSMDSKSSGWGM

In general, IC50 refers to the concentration that inhibits the measured activity by half. As for “5′-CTGCTTTTTGCCTGTACTGGGTCTCTGTGGTT-3′ (DNA CTGCTTTTTGCCTGTACTGGGTCTCTGTGGTT; chemistry not given here) [TAR32, reference compound]”, the “Fold IC50 relative to TG12 for inhibition of nucleic acid binding” value with full length TDP-43 [1] (bt-TG12 binding to full length TDP-43) is recorded as ~ 10 fold. In addition, the IC50 in the series with full length TDP-43 [1] (read-out: IC50 (95% CI) inhibition of bt-TG12 binding to full length TDP-43, 1.0 nM bt-TG12, TDP-43 1.6 nM, geometric mean of four determinations (Section 2.4)) is 16 nM.
The Ki is a dissociation constant, usually derived from enzyme kinetics or from competition with a known ligand. High values mean lower affinity, low ones higher affinity. Consider `COc1ccc(-c2cc(NCCCN(C)C)c3ccccc3n2)cc1` [AAQ1, (3-{[2-(4-methoxyphenyl)quinolin-4-yl]amino}propyl)dimethylamine], for which the IC50 on full length TDP-43 [2] came to 5500 nM; on full length TDP-43 [1] it was 1000 nM. For the same molecule, the “Fold less potent for inhibition of UBQLN2 binding compared to inhibition of nucleic acid binding to TDP-43” value on full length TDP-43 [2] (full length TDP-43) is 5 fold. In addition, the Ki on full length TDP-43 [3] turned out to be 3400 nM; in series [4], 4200 nM. For the same molecule, on full length TDP-43 [3] (F-test comparison of global fits with the mixed inhibition model), the “Mode of inhibition of UBQLN2 binding to full length TDP-43” value is given as “competitive”. Further, the “Mode of inhibition of UBQLN2 binding to C-terminal TDP-43” value in [4] (C-terminal TDP-43 (261-414 aa)) is “competitive”.
On to `CN(C)CCN(C)c1cc(-c2ccccc2)nc2ccccc12` [AAQ2, N-[2-(dimethylamino)ethyl]-N-methyl-2-phenylquinolin-4-amine], for which the IC50 at full length TDP-43 [2] and at full length TDP-43 [1] was more than 100 nM in each case. Further, on full length TDP-43 [2] (1.4 nM UBQLN2, TDP-43 1.6 nM), the “IC50 inhibition of UBQLN2 binding to TDP-43” value is on record as “no activity”. The “IC50 inhibition of bt-TG12 binding to TDP-43” value on full length TDP-43 [1] (1.0 nM bt-TG12, TDP-43 1.6 nM) is “no activity”.
In general, Kd refers to the free concentration of one partner at which half of the binding sites on the other are occupied at equilibrium, for simple one-to-one binding. For the molecule “UBQLN2: N-terminal 6XHIS tagged full length UBQLN2 protein, custom made by ProteinTech Group”, the Kd in series [5] was 8.7 nM. In addition, the “UBQLN2 binding to N-terminal TDP-43” value in [6] is listed as “unable to detect appreciable UBQLN2 binding”. In addition, the “Mode of inhibition of bt-TG12 binding to full length TDP-43” value in the series with full length TDP-43 [7] was “noncompetitive”. In addition, in series [8], the “IC50 for inhibition of bt-TG12 binding to N-terminal TDP-43” value was “unable to inhibit”.

B1: Human N-terminal GST tagged C-terminal TDP-43 (261-414 aa) (domain or fragment, UniProt Q13148 261-414, looked up)
chain: EPKHNSNRQLERSGRFGGNPGGFGNQGGFGNSRGGGAGLGNNQGSNMGGGMNFGAFSINPAMMAAAQAALQSSWGMMGMLASQQNQSGPSGNNQNQGNMQREPNQAFGSGNNSYSGSNSGAAIGWGSASNAGSGSGFNGGFGSSMDSKSSGWGM
In turn, B1 registered a Kd in [9] of 8.7 nM.
